Results from different studies.
Protocols differ between the studies behind these lines.
Target: Serine/threonine-protein kinase pim-2 (PIM2, Homo sapiens, UniProt Q9P1W9)

| SMILES | observed | action | method | concentration | quantity | result |
| --- | --- | --- | --- | --- | --- | --- |
| CC(C)CC(=O)N1CCc2nc(-c3ccc(Br)cc3)nc(N(C)Cc3ccccc3)c2C1 | cell-free assay |  | competition with immobilised ligand | 0.1 µM | remaining binding | 100% |
| FC(F)c1nc2ccccc2n1-c1nc(N2CCOCC2)nc(N2CCOCC2)n1 | enzyme activity | inhibitor |  | 10 µM | remaining activity | 92% |
| Nc1ncnc2occ(-c3ccc(NC(=O)Nc4cc(C(F)(F)F)ccc4F)cc3)c12 | cell-free assay | inhibitor |  | 20 µM | remaining signal | 100% |
| O=C1NC(=O)c2cc(Nc3ccc(F)cc3)c(Nc3ccc(F)cc3)cc21 | cell-free assay |  |  | 0.5 µM | remaining signal | 98.6% |
| CO[C@@H](C)c1c(Nc2ccc([C@H](N(C)C(=O)C3CCS(=O)(=O)CC3)C(F)(F)F)cc2)cnc2cc(Cl)nn12 | cell-free assay |  | competition with immobilised ligand | 1 µM | remaining binding | 100% |
| Cc1cc(NC(=O)c2cccc3cc(-c4cccc5[nH]nc(N)c45)ccc23)ccc1F | enzyme activity | inhibitor |  | 0.1 µM | activity vs control | 87% |
| O=C(Nc1cnn(-c2csc(C(=O)NC3COC3)c2)c1)Nc1c(F)cccc1Cl | enzyme activity | inhibitor |  | 5 µM | remaining activity | 129% |
| O=C1CCc2cc(Nc3cc(OC4CCOCC4)c([N+](=O)[O-])cc3Cl)ccc2N1 | cell-free assay |  | competition with immobilised ligand | 1 µM | remaining binding | 84% |
| CC(C)(C)c1nc(-c2cccc(NS(=O)(=O)c3c(F)cccc3F)c2F)c(-c2ccnc(N)n2)s1 | enzyme activity | inhibitor | radiometric | 1 µM | remaining activity | 77% |
| COc1cc(Cl)c(C(=O)N[C@@H](CN[C@H]2CC[C@@H](N)CC2)Cc2ccc(C#N)cc2)cc1-c1ccc(CN[C@H](C)c2ccc(C)cc2)o1 | enzyme activity | inhibitor |  | 1 µM | remaining activity | 92% |
| CCCS(=O)(=O)Nc1ccc(F)c(C(=O)c2c[nH]c3ncc(-c4ccc(Cl)cc4)cc23)c1F | enzyme activity | inhibitor |  | 1 µM | inhibition | < 10% |
| Cc1c(NC(=O)c2cc(C(N)=O)nc3cc(F)ccc23)c(C(F)(F)F)nn1Cc1ccc(C#N)cc1 | cell-free assay |  | competition with immobilised ligand | 1 µM | remaining binding | 94% |
| CCOc1cc(-c2nncn2C)ccc1Nc1ncc2cc(C)nc(NCC(C)(C)C)c2n1 | enzyme activity | inhibitor | FRET | 1 µM | inhibition | < 15% |
| COc1cc(Nc2cnc(C#N)c(O[C@H](C)CN(C)C)n2)ncc1-c1cnn(C)c1 | enzyme activity | inhibitor | radiometric | 10 µM | remaining activity | 77% |
| CSc1nc(C)c(-c2ccnc(Nc3ccc(N4CCOCC4)cc3)c2)[nH]1 | enzyme activity | inhibitor |  | 10 µM | inhibition | -4.8% |
| Nc1nc(Nc2ccccc2)sc1C(=O)c1c(F)cccc1F | enzyme activity | inhibitor |  | 10 µM | remaining activity | 91% |

| SMILES | observed | action | method | concentration | quantity | result |
| --- | --- | --- | --- | --- | --- | --- |
| Cc1nc(N2CC[C@@H](O)C2)ncc1-c1cc(C(F)(F)F)cc2[nH]ncc12 | binding |  | competition with immobilised ligand | 1 µM | remaining binding | 89% |
| CCCOc1ccc(OC)c(F)c1C(=O)c1ccc(C(=O)N[C@@H]2CNC[C@H]2NC(=O)c2ccc3[nH]ncc3c2)cc1 | enzyme activity | inhibitor |  | 10 µM | remaining activity | 101% |
| CC/C(=N\NC(=O)NCc1cccc(O)c1)c1ccc(O)c(C)c1O | enzyme activity | inhibitor |  | 0.1 µM | inhibition | -5% |
| COc1cc2ncnc(Nc3ccc(Oc4ccccc4)c(C)c3C)c2cc1OC | enzyme activity | inhibitor |  | 1 µM | inhibition | -2% |
| FC(F)(F)Oc1cccc(-c2cnc3ccc(-c4ccncc4)nn23)c1 | enzyme activity | inhibitor | radiometric | 1 µM | activity vs control | 88% |
| CC(C)(C)C(=O)c1sc(NC2CCCCC2)nc1N | enzyme activity | inhibitor |  | 10 µM | remaining activity | 109% |
| Cc1nccc(COC(=O)N2C[C@@H]3[C@@H](CNC(=O)c4ccc5[nH]nnc5c4)[C@@H]3C2)n1 | cell-free assay |  | competition with immobilised ligand | 1 µM | remaining binding | 0% |
| Cc1ccc(NC(=O)c2ccc(CN3CCN(C)CC3)cc2)cc1Nc1nc(-c2cccnc2)cs1 | cell-free assay |  |  | 0.5 µM | remaining signal | 118% |
| Cn1nc(C(F)(F)F)cc1-c1cnc(N2CCc3cc(S(=O)(=O)Nc4c(F)cc(Cl)cc4F)cc(N4CCCC4=O)c32)nc1 | cell-free assay |  | competition with immobilised ligand | 1 µM | remaining binding | 100% |
| N#CCCc1ccc2c(c1)-c1[nH]c3ccc([N+](=O)[O-])cc3c1CC(=O)N2 | cell-free assay |  |  | 0.5 µM | remaining signal | 104% |
| COc1ccc2c(c1)O[C@@H](c1ccc(OC)c(OC)c1)C[C@H]2NC(=O)C1(c2ccc3c(c2)OC(F)(F)O3)CC1 | cell-free assay |  | competition with immobilised ligand | 1 µM | remaining binding | 100% |
| CNC(=O)c1cc(Oc2ccc(NC(=O)Nc3ccc(Cl)c(C(F)(F)F)c3)cc2)ccn1 | enzyme activity | inhibitor |  | 10 µM | inhibition | 9% |
| COc1cc(Nc2c(C#N)cnc3cc(OCCCN4CCN(C)CC4)c(OC)cc23)c(Cl)cc1Cl | cell-free assay |  |  | 0.5 µM | remaining signal | 111% |
| CS(=O)(=O)Nc1cccc(-c2csc(NC(=O)CSc3nc4nccnc4c(=O)n3CCc3ccccc3)n2)c1 | enzyme activity | inhibitor |  | 10 µM | inhibition | -8% |
| Cc1ccc(NC(=O)c2ccc(C)c(C(F)(F)F)c2)cc1C#Cc1nn(C2CCC(O)CC2)c2ncnc(N)c12 (stereo not shown) | cell-free assay |  |  | 10 µM | remaining signal | 112% |
